According to article PMC3866226 (Molecular pharmaceutics, 2013):
Several values for one entry are separate records, joined by “and”; a condition that tells them apart may be missing. Equal entries are not always repeated. Entries after “also recorded” stand apart in the source; their conditions may differ. Bridge positions count the residues as written; N and C are the ends. Square brackets hold non-standard residues; d marks the D form. Peptide text beside a SMILES is read from it.

Legend:
B16/F1 melanoma cells [1] = assay: Cellular internalization; assay type: cell-based, murine; conditions: after 20 min of incubation at 25 °C, acid wash pH 4.5, n=3
Summary of the method: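 Cells at 2.5×10^5/well were grown overnight at 37 °C and washed with binding medium (MEM, 25 mM HEPES pH 7.4, 0.2% BSA, 0.3 mM 1,10-phenanthroline). They were incubated at 25 °C with ~200,000 cpm HPLC-purified radiopeptide for 20–120 min (n=3). Membrane-bound activity was stripped with 40 mM sodium acetate pH 4.5/0.9% NaCl/0.2% BSA. Cells were lysed in 1 N NaOH for 5 min; both fractions were gamma-counted.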

[2] = system: B16/F1 melanoma-bearing C57 mice; assay: Urinary metabolites by radio-HPLC; assay type: in vivo, mouse; conditions: urine at 2 h post-injection of ~3.7 MBq via tail vein
B16/F1 melanoma cells [3] = assay: Cellular efflux; assay type: cell-based, murine; conditions: loaded 2 h at 25 °C, then 2 h of incubation in the culture medium
Summary of the method: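 B16/F1 cells were seeded at 2.5×10^5/well and grown overnight at 37 °C. They were loaded with radiopeptide for 2 h at 25 °C and rinsed twice with ice-cold PBS. Release into culture medium was then monitored. At 20, 40, 60, 90 and 120 min, surface-bound and intracellular radioactivity were collected separately and gamma-counted.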

[4] = system: B16/F1 melanoma-bearing C57 mice; assay: Biodistribution in B16/F1 melanoma-bearing C57 mice; assay type: in vivo, mouse
Summary of the method: (§1)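 Female C57 mice bore subcutaneous right-flank tumours from 1×10^6 B16/F1 cells (~0.2 g at 10 days). Radiopeptide, 0.037 MBq in pH 7.4 saline, went in via tail vein. Groups of 4 were killed at 0.5, 2, 4 and 24 h; tumours and organs were weighed and gamma-counted. Blood was taken as 6.5% body weight. Blockade: co-injected 10 µg (6.1 nmol) unlabeled NDP-MSH, 2 h. Results as %ID/g or %ID, mean ± SD, n=4.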

[5] = as above; assay type: in vivo, mouse; conditions: female, C57, mouse, iv, 0.037 MBq, total radioactivity
Summary of the method: as §1

[6] = system: B16/F1 melanoma-bearing C57 mice; assay: Melanoma imaging by small animal SPECT/CT; assay type: in vivo, mouse; conditions: 2 h post-injection of 7.4 MBq via tail vein
[7] = system: B16/F1 melanoma-bearing C57 mice; assay: Effect of L-lysine co-injection on renal and tumor uptake; assay type: in vivo, mouse; conditions: 2 h post-injection, 15 mg L-lysine
Summary of the method: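 Groups of 4 tumour-bearing C57 mice received 0.037 MBq radiopeptide mixed with 15 mg L-lysine via injection. Mice were killed at 2 h, and tumours and organs were weighed and gamma-counted. Uptake with versus without L-lysine was compared by unpaired Student's t-test, significance p<0.05.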

## CC(C)[C@H](NC(=O)[C@@H]1CCCN1C(=O)[C@H](CCCNC(=N)N)NC(=O)[C@H](CS)NC(=O)[C@H](Cc1c[nH]c2ccccc12)NC(=O)[C@H](CCCNC(=N)N)NC(=O)[C@@H](Cc1ccccc1)NC(=O)[C@H](Cc1c[nH]cn1)NC(=O)[C@H](CCC(=O)O)NC(=O)[C@H](CS)NC(=O)[C@H](CS)NC(=O)[C@H](CCCCN)NC(=O)[C@@H]1CC(=O)N[C@@H](CCCNC(=N)N)C(=O)N[C@@H]([C@@H](C)O)C(=O)N[C@@H](CC(=O)O)C(=O)N[C@H](Cc2ccc(O)cc2)C(=O)N1)C(N)=O [^99mTc-RTD-Lys-(Arg^11)CCMSH, metal not drawn] (RTD[dY]DKCCEH[dF]RWCRPV-NH2; lactam N-5)
B16/F1 melanoma cells [1]
  Activity internalized in the cells: Approximately 71%
[2]
  Remained intact in the urine: Approximately 70%
  Transformed to a more hydrophobic compound in the urine: 30%
B16/F1 melanoma cells [3]
  Activity remained inside the cells (cellular efflux): 75%
[4]; 0.5 h post-injection
  Uptake ratio Tumor/Blood: 0.91
[4]; 2 h post-injection, NDP blockade
  Uptake ratio Tumor/Blood: 5.70
[5]; blood
  tissue uptake at 0.5 h: 15.9 ± 3.97 %ID/g
  tissue uptake at 2 h: 0.44 ± 0.13 %ID/g
  tissue uptake at 4 h: 0.55 ± 0.41 %ID/g
  tissue uptake at 24 h: 0.4 ± 0.21 %ID/g
[5]; bone
  tissue uptake at 0.5 h: 1.66 ± 0.1 %ID/g
  tissue uptake at 2 h: 0.46 ± 0.11 %ID/g
  tissue uptake at 4 h: 0.39 ± 0.12 %ID/g
  tissue uptake at 24 h: 0.23 ± 0.09 %ID/g
[5]; brain
  tissue uptake at 0.5 h: 0.14 ± 0.04 %ID/g
  tissue uptake at 2 h: 0.03 ± 0.01 %ID/g
  tissue uptake at 4 h: 0.02 ± 0.01 %ID/g
  tissue uptake at 24 h: 0.03 ± 0.01 %ID/g
[5]; heart
  tissue uptake at 0.5 h: 1.86 ± 0.21 %ID/g
  tissue uptake at 2 h: 0.29 ± 0.08 %ID/g
  tissue uptake at 4 h: 0.19 ± 0.05 %ID/g
  tissue uptake at 24 h: 0.12 ± 0.02 %ID/g
[5]; intestines
  tissue uptake dose at 0.5 h: 1.73 ± 0.17 %ID
  tissue uptake dose at 2 h: 0.84 ± 0.2 %ID
  tissue uptake dose at 4 h: 0.72 ± 0.18 %ID
  tissue uptake dose at 24 h: 0.48 ± 0.13 %ID
[5]; kidneys
  tissue uptake at 0.5 h: 145 ± 24.6 %ID/g
  tissue uptake at 2 h: 135 ± 23.6 %ID/g
  tissue uptake at 4 h: 106 ± 27.7 %ID/g
  tissue uptake at 24 h: 46.8 ± 14.8 %ID/g
[5]; liver
  tissue uptake at 0.5 h: 2.09 ± 0.04 %ID/g
  tissue uptake at 2 h: 1.62 ± 0.14 %ID/g
  tissue uptake at 4 h: 2.01 ± 0.39 %ID/g
  tissue uptake at 24 h: 1.03 ± 0.1 %ID/g
[5]; lung
  tissue uptake at 0.5 h: 4.27 ± 0.27 %ID/g
  tissue uptake at 2 h: 0.51 ± 0.37 %ID/g
  tissue uptake at 4 h: 0.39 ± 0.24 %ID/g
  tissue uptake at 24 h: 0.23 ± 0.04 %ID/g
[5]; muscle
  tissue uptake at 0.5 h: 0.8 ± 0.38 %ID/g
  tissue uptake at 2 h: 0.15 ± 0.05 %ID/g
  tissue uptake at 4 h: 0.07 ± 0.02 %ID/g
  tissue uptake at 24 h: 0.52 ± 0.1 %ID/g
[5]; pancreas
  tissue uptake at 0.5 h: 0.83 ± 0.4 %ID/g
  tissue uptake at 2 h: 0.11 ± 0.04 %ID/g
  tissue uptake at 4 h: 0.09 ± 0.05 %ID/g
  tissue uptake at 24 h: 0.13 ± 0.07 %ID/g
[5]; skin
  tissue uptake at 0.5 h: 3.99 ± 0.42 %ID/g
  tissue uptake at 2 h: 0.5 ± 0.19 %ID/g
  tissue uptake at 4 h: 0.27 ± 0.13 %ID/g
  tissue uptake at 24 h: 1.01 ± 0.31 %ID/g
[5]; spleen
  tissue uptake at 0.5 h: 1.04 ± 0.33 %ID/g
  tissue uptake at 2 h: 0.48 ± 0.2 %ID/g
  tissue uptake at 4 h: 0.47 ± 0.18 %ID/g
  tissue uptake at 24 h: 0.19 ± 0.13 %ID/g
[5]; stomach
  tissue uptake at 0.5 h: 1.87 ± 0.21 %ID/g
  tissue uptake at 2 h: 0.67 ± 0.16 %ID/g
  tissue uptake at 4 h: 0.7 ± 0.23 %ID/g
  tissue uptake at 24 h: 0.21 ± 0.04 %ID/g
[5]; tumor / blood
  tissue to tissue ratio at 2 h: 42.7
  tissue to tissue ratio at 4 h: 25.2
  tissue to tissue ratio at 24 h: 14.6
[5]; tumor / kidneys
  tissue to tissue ratio at 0.5 h: 0.1
  tissue to tissue ratio at 2 h: 0.14
  tissue to tissue ratio at 4 h: 0.13
  tissue to tissue ratio at 24 h: 0.12
[5]; tumor / lung
  tissue to tissue ratio at 0.5 h: 3.41
  tissue to tissue ratio at 2 h: 36.8
  tissue to tissue ratio at 4 h: 35.5
  tissue to tissue ratio at 24 h: 25.4
[5]; tumor
  tissue uptake at 0.5 h: 14.6 ± 5.31 %ID/g
  tissue uptake at 2 h: 18.8 ± 5.13 %ID/g
  tissue uptake at 4 h: 13.8 ± 3.1 %ID/g
  tissue uptake at 24 h: 5.84 ± 0.5 %ID/g
[5]; tumor/liver
  tissue to tissue ratio at 0.5 h: 6.97
  tissue to tissue ratio at 2 h: 11.6
  tissue to tissue ratio at 4 h: 6.89
  tissue to tissue ratio at 24 h: 5.67
[5]; tumor/muscle
  tissue to tissue ratio at 0.5 h: 18.2
  tissue to tissue ratio at 2 h: 125
  tissue to tissue ratio at 4 h: 198
  tissue to tissue ratio at 24 h: 11.2
[5]; urine
  dose excreted at 0.5 h: 28.6 ± 8.85%
  dose excreted at 2 h: 54.8 ± 5.65%
  dose excreted at 4 h: 61.2 ± 5.56%
  dose excreted at 24 h: 82.2 ± 4.69%
[6]
  Visualization of flank B16/F1 melanoma lesions by SPECT/CT: clearly visualized
[7]; versus without L-lysine
  Reduction of renal uptake by L-lysine co-injection: 55% and 40–50%
[7]; p>0.05
  Effect of L-lysine co-injection on tumor uptake: didn't affect the tumor uptake; also recorded: without affecting their tumor uptake
